Rin1-Abl PPI inh – inhibitors of Rin1-Abl protein binding, primary screen, biochemical, TR-FRET. inhibition, % at 7.35 µM. actives 0.4% (n = 360,000); in the data active = inhibition above about 5%, passing the limit was not always enough
ABHD5 PLIN5 PPI – ABHD5-PLIN5 interaction inhibitors, primary screen, cell lysate, split luciferase complementation, luminescence. inhibition, % at 4 µM. actives 0.78% (n = 360,000). AID 602281, 2012. Split G. princeps luciferase complementation, 4 h;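 active = inhibition above the mean inhibition across every tested compound plus 3 SD, cut at about 22% in these data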;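 also: 0% = DMSO only wells and the 100% control is not disclosed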
Arrestin-AP2 inh – inhibitors of beta-arrestin/AP2 binding, primary screen, biochemical, GPCR trafficking, flow cytometry; actives 0.31% (n = 340,000); inhibition, % at 10 µM; beta-arrestin 1 C-terminal peptide binding to AP2 beta2-adaptin appendage (human); FITC-arrestin peptide / GST-AP2 beads; AP2 beta2 appendage carries R879A mutation;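 active = inhibition above a set limit, near 3 SD of compounds lacking own fluorescence, cut at about 54% in these data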;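 also: plate controls were DMSO wells for no effect and 5 µM unlabelled arrestin peptide for full effect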
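system = GST-tagged AP2 beta2-adaptin appendage (R879A) on 4 µm glutathione beads | reagent = FITC-labelled arrestin peptide probe, 50 nM final | schedule = compound with beads 12 min RT, then probe 1 h RT | signal = HyperCyt-sampled flow cytometry, FL1 channel, ex 488/em 535 nm | read-out = percent response from loss of bead-bound FITC fluorescence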
UHRF1 binding – UHRF1 methylated DNA binding inhibitors, primary screen, counter-screen for MBD2 inhibitor project, biochemical, TR-FRET, human UHRF1, single concentration; UHRF1 binding to methylated oligo; inhibition, % at 4.4 µM; actives 0.75% (n = 370,000); AID 687016, 2013;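 also: UHRF1 SRA domain binding a hemimethylated CpG hairpin DNA probe; 0% = median of test compound wells and 100% = reference inhibitor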
MBD2 DNA inh – inhibitors of MBD2 binding to methylated DNA, primary screen, biochemical, TR-FRET, DNA-binding domain, human | Methyl-CpG-binding domain protein 2 (Homo sapiens), Q9UBB5 | MBD2 binding to methylated oligonucleotide | inhibition, % at 4.4 µM | actives 0.31% (n = 370,000); in the data active = inhibition above about 13%
Target sequence (Q9UBB5 whole entry, looked up, the tested form may be a part): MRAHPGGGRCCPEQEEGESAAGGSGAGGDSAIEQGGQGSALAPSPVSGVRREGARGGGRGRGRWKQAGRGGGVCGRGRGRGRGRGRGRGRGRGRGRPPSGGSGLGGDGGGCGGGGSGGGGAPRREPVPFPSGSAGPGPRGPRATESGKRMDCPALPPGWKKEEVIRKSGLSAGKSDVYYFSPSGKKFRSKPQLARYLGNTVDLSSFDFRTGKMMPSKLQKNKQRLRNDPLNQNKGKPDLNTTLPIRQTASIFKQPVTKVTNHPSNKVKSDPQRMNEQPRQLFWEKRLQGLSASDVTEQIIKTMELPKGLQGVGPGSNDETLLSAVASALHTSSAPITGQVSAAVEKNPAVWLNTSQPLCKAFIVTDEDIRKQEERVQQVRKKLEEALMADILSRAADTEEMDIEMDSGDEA
B2AR ag – beta2AR agonists driving receptor internalization, primary screen, cell-based, FAP fluorogen, flow cytometry | actives 0.43% (n = 340,000) | Am2.2-beta2AR cells | Beta-2 adrenergic receptor (Homo sapiens), P07550 | response, % (test concentration not listed);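 active = response above a set limit, near 3 SD of response in nonfluorescent compounds, cut at about 42% in these data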
Rin1-Abl confirm – Rin1-Abl binding inhibitor retest, confirmation, biochemical, TR-FRET. shares compounds with Rin1-Abl PPI inh. purified proteins. actives 49% (n = 1,300). inhibition, % at 7.35 µM; in the data active = inhibition above about 6.5%
GFP quencher – GFP fluorescence inhibitors and quenchers, artefact control for Rin1-Abl interaction inhibitor project, biochemical. inhibitors/quenchers counterscreen. inhibition, % at 6.75 µM. AID 602125, 2011. actives 8.5% (n = 1,300). shares compounds with Rin1-Abl PPI inh; in the data active = inhibition above about 6.5%;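 also: ABL1-eGFP fusion protein alone without its partner RIN1-SBP; 0% = protein with vehicle and 100% = wells lacking protein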
UHRF1 ctr MBD2 – UHRF1 methylated DNA binding inhibitors, counter-screen for MBD2 inhibitor project, biochemical, TR-FRET, human UHRF1; shares compounds with MBD2 DNA inh; UHRF1 binding to methylated oligonucleotide; inhibition, % at 4.4 µM; actives 25% (n = 1,000); AID 720530, 2013;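 also: UHRF1 SRA domain binding a labeled hemimethylated CpG hairpin DNA; 0% = vehicle only and 100% = reference inhibitor with vehicle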
MBD2 DBD conf – inhibitors of MBD2 binding to methylated DNA, confirmation, biochemical, TR-FRET, DNA-binding domain, human | TR-FRET MBD2-DBD binding to methylated oligonucleotide | shares compounds with MBD2 DNA inh | inhibition, % at 4.4 µM | actives 26% (n = 1,000); in the data active = inhibition above about 14%
Active calls of the source: *; x = no result given. In the library only some 2.5% were active in any assay of this set; here they are far more common. Rule as the data show it, unless noted: active = inhibition above about 21%; inactive = the rest.

SMILES	Rin1-Abl PPI inh	ABHD5 PLIN5 PPI	Arrestin-AP2 inh	UHRF1 binding	MBD2 DNA inh	B2AR ag	Rin1-Abl confirm	GFP quencher	UHRF1 ctr MBD2	MBD2 DBD conf
O=C(CSc1ccccc1)N1CCC(Oc2cccnc2)CC1	x	x	x	-2.9	1.8	x	x	x	x	x
O=c1c2cc(O)c(O)cc2oc2cc(O)c(C3OC(CO)C(O)C(O)C3O)c(O)c12 (stereo not drawn)	28.6*	1.9	5.2	60.3*	43.0*	-8.0	30.5*	8.4*	45.1*	40.2*
Cc1[nH]n(-c2ccccc2)c(=O)c1C(c1ccc(O)c([N+](=O)[O-])c1)c1c(C)[nH]n(-c2ccccc2)c1=O	12.7*	-6.8	7.9	15.2	14.7*	19.8	-3.9	4.1	1.8	-4.4
COc1cc(-c2nc3ccccn3c2NCC2CCCO2)ccc1O (stereo not drawn)	-4.2	4.1	3.7	-3.2	-4.1	-16.4	x	x	x	x
CCC[C@H]1[C@@H](NC(=O)c2cccnc2)CC[C@@]23CCCN2C(=O)CCC[C@@H]13	x	x	x	3.7	1.9	x	x	x	x	x
CCOC(=O)c1ccc(NC(=O)CSc2nncn2-c2cccnc2)cc1	7.8*	8.0	15.7	-0.3	-1.4	-22.9	1.9	-0.6	x	x
COC(=O)c1cc(NC(=O)CC2SCCNC2=O)cc(C(=O)OC)c1 (stereo not drawn)	-0.7	-3.4	2.4	-1.1	-4.1	3.0	x	x	x	x
CCn1cc(/C=C(\NC(=O)c2cc(OC)c(OC)c(OC)c2)C(=O)NCCN2CCOCC2)c2ccccc21	-2.3	-5.2	9.9	-1.3	-3.7	0.5	x	x	x	x
O=C(Cc1cccc(NC(=O)C2CCN(C(=O)C3CC3)CC2)c1)Nc1cccc(C(=O)N2CCOCC2)c1	1.8	5.7	5.8	-2.0	-6.7	-2.5	x	x	x	x
COCCn1c(-c2ccccc2)nc2oc3cc(OC)ccc3c(=O)c2c1=O	-2.2	-0.6	26.5	1.5	1.8	0.8	x	x	x	x
COc1ccc(/C=N/NC(=O)c2cc(O)c(O)c(O)c2)cc1Cn1cc([N+](=O)[O-])cn1	29.3*	7.7	4.5	28.4*	15.5*	1.6	29.4*	11.0*	20.0	13.9*
CC(C(=O)O)N1C(=O)/C(=C/C=C/c2ccco2)SC1=S (stereo not drawn)	13.5*	7.7	31.9	101.0*	101.5*	-1.2	9.7*	20.1*	103.2*	110.2*
COc1cc(Br)c(C(=O)c2nccc3cc(OC)c(OC)cc23)cc1OC	6.0*	-6.5	11.4	24.9*	14.0*	-4.3	3.0	-0.4	36.5*	26.3*
COc1ccc(C(=O)CC(C#N)c2ccc3c(c2)OCO3)cc1OC (stereo not drawn)	11.0*	0.0	x	2.0	-4.4	x	-2.7	-0.2	x	x
